Assay results taken from ChEMBL document CHEMBL1828506, “New fluorine-containing hydrazones active against MDR-tuberculosis” (Eur J Med Chem, 2011).
In brackets after ≈: the same amount, converted by molar mass.

What was measured:
[1] = test system: Mycobacterium tuberculosis; assay: Antimycobacterial activity against multidrug-resistant Mycobacterium tuberculosis A8 241 after 28 days by colony forming unit determination; assay type: functional; conditions: A8 241, 672 h
In short: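 Compounds added to Sula liquid medium as DMSO solutions (DMSO at most 2%), incubated at 37 °C for 28 days. MIC is the lowest concentration giving visible growth inhibition. Activity was confirmed by CFU counts after subculture onto drug-free Löwenstein-Jensen solid medium.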

[2] = Selectivity index, ratio of IC50 for human HepG2 cells to MIC for multidrug-resistant Mycobacterium tuberculosis A8 241; assay type: functional

Row | SMILES | MIC [1] [µg/mL] | Selectivity Index [2]
1 | O=C(N/N=C/Nc1ccc(C(=O)O)c(O)c1)c1ccc(C(F)(F)F)cc1 | 0.5 (≈ 1.36 µM) | –
2 | O=C(N/N=C/Nc1ccc(C(=O)O)c(O)c1)c1cccc(C(F)(F)F)c1 | 0.5 (≈ 1.36 µM) | –
3 | O=C(N/N=C/Nc1ccc(C(=O)O)c(O)c1)c1ccc(F)cc1 | 0.5 (≈ 1.58 µM) | –
4 | O=C(N/N=C/Nc1ccc(C(=O)O)c(O)c1)c1cccc(F)c1 | 0.5 (≈ 1.58 µM) | 592.64
5 | O=C(O)c1ccc(N/C=N/NC(=O)c2ccccc2F)cc1O | 0.5 (≈ 1.58 µM) | 767.77
6 | O=C(N/N=C/N1CCN(c2cc3c(cc2F)c(=O)c(C(=O)O)cn3C2CC2)CC1)c1ccc(C(F)(F)F)cc1 | 0.5 (≈ 0.917 µM) | 378.41
7 | O=C(N/N=C/N1CCN(c2cc3c(cc2F)c(=O)c(C(=O)O)cn3C2CC2)CC1)c1cccc(C(F)(F)F)c1 | 0.5 (≈ 0.917 µM) | 351.15
8 | O=C(N/N=C/N1CCN(c2cc3c(cc2F)c(=O)c(C(=O)O)cn3C2CC2)CC1)c1ccc(F)cc1 | 0.5 (≈ 1.01 µM) | 1268.58
9 | O=C(N/N=C/N1CCN(c2cc3c(cc2F)c(=O)c(C(=O)O)cn3C2CC2)CC1)c1cccc(F)c1 | 0.5 (≈ 1.01 µM) | 804.76
10 | CCn1cc(C(=O)O)c(=O)c2cc(F)c(N3CCN(/C=N/NC(=O)c4ccc(C(F)(F)F)cc4)CC3)cc21 | 5 (≈ 9.37 µM) | 3.98
11 | CCn1cc(C(=O)O)c(=O)c2cc(F)c(N3CCN(/C=N/NC(=O)c4cccc(F)c4)CC3)cc21 | 5 (≈ 10.3 µM) | 38
12 | Nc1ccc(C(=O)O)c(O)c1 [AMINOSALICYLIC ACID] | 0.25 (≈ 1.63 µM) | –
13 | O=C(O)c1cn(C2CC2)c2cc(N3CCNCC3)c(F)cc2c1=O [CIPROFLOXACIN] | 1.5 (≈ 4.53 µM) | 110.37
14 | NNC(=O)c1ccncc1 [ISONIAZID] | 1 (≈ 7.29 µM) | –
15 | CCn1cc(C(=O)O)c(=O)c2cc(F)c(N3CCNCC3)cc21 [NORFLOXACIN] | 10 (≈ 31.3 µM) | 15.87
